The values that follow come from ChEMBL document CHEMBL4402513, “Bio-Inspired Dual-Selective BCL-2/c-MYC G-Quadruplex Binders: Design, Synthesis, and Anticancer Activity of Drug-like Imidazo[2,1-i]purine Derivatives” (J Med Chem, 2020).

Active and inactive are the calls of the source. The calls are words filed in the database; no cut-off is given here.

Test [1] relates to Quadruplex DNA. The experiment in a line: Binding affinity to synthetic c-MYC G4 quadruplex DNA assessed as change in melting temperature at 10 molar equiv to DNA measured after 10 mins by circular dichroism melting analysis. The format is nucleic-acid assay. In a few lines: (§1)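 CD melting of folded DNA (G4 10 µM, duplex 15 µM) in 20 mM KCl, 5 mM KH2PO4 (pH 7.0), without and with 10 molar equivalents of ligand. Tm was taken from curve fitting, and ΔTm = Tm(DNA+ligand) − Tm(DNA). Runs were done in triplicate and averaged.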

Test [2] relates to Quadruplex DNA. The experiment in a line: Binding affinity to synthetic c-KIT1 G4 quadruplex DNA assessed as change in melting temperature at 10 molar equiv to DNA measured after 10 mins by circular dichroism melting analysis. The class given is nucleic-acid assay. In a few lines:
as §1

Test [3] deals with Quadruplex DNA. Put plainly: Binding affinity to human telomeric 23 G4 quadruplex DNA assessed as change in melting temperature at 10 molar equiv to DNA measured after 10 mins by circular dichroism melting analysis. The class given is nucleic-acid assay. In a few lines: as §1
For test [4], the system named is Quadruplex DNA. The experiment in a line: Binding affinity to synthetic BCL2 G4 quadruplex DNA assessed as change in melting temperature at 10 molar equiv to DNA measured after 10 mins by circular dichroism melting analysis. The format is nucleic-acid assay. The essentials:
as §1

A short description of test [5]: Binding affinity to synthetic 20-mer hairpin duplex DNA assessed as change in melting temperature at 10 molar equiv to DNA measured after 10 mins by circular dichroism melting analysis. In a few lines:
as §1

The test system of test [6] is Jurkat. The experiment in a line: Induction of apoptosis in human Jurkat cells assessed as early apoptotic cells at 25 uM measured after 48 hrs by Annexin V-FITC/propidium iodide staining based flow cytometry (reference value: 0.3%). The class given is functional.
For test [7], the system named is Jurkat. Put plainly: Cytotoxicity against human Jurkat cells assessed as cell viability at 50 uM measured after 48 hrs by combined MTT and trypan blue staining based cell counting assay relative to control. The class given is functional. As to conditions: read-out: Activity. The essentials: (§2)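 Cells were seeded at 10^4/well (HDF 10^3), grown 24 h, then treated 48 h at 5–100 µM in 0.5% v/v DMSO. Read-outs were MTT (1 h, 37 °C, absorbance 550 nm; Jurkat handled by centrifugation) combined with trypan blue live/dead counting into a survival index versus untreated cells. IC50 came from nonlinear regression, n = 6 per experiment ×3 (n = 18), mean ± SEM.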

Test [8] relates to Jurkat. The experiment in a line: Down regulation of c-MYC mRNA expression in human Jurkat cells at 25 uM measured after 24 hrs by RT-qPCR analysis relative to control. The class given is functional. In a few lines:
(§3)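 Jurkat cells were treated 24 h at 25 µM, and total RNA was extracted with TRI Reagent. 0.5 µg RNA was reverse transcribed with MMLV RT and random primers (22 °C 10 min, 42 °C 60 min). SYBR qPCR ran 40 cycles (95/59/72 °C) in duplicate with GAPDH as reference. Relative expression was calculated by the […] method from at least three independent experiments.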

The subject of test [9] is Jurkat. Put plainly: Down regulation of BCL2 mRNA expression in human Jurkat cells at 25 uM measured after 24 hrs by RT-qPCR analysis relative to control. The format is functional. The essentials:
as §3

Test [10] has as its system Jurkat. Put plainly: Down regulation of BCL2 expression in human Jurkat cells at 25 uM measured after 24 hrs by Western blot analysis relative to control. The class given is functional. In a few lines: (§4)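 Jurkat cells treated 24 h at 25 µM were lysed in 50 mM Hepes pH 7.4, 50 mM NaCl, 1% Triton with protease inhibitors. Protein was quantified by Bradford and run on 10% SDS-PAGE to nitrocellulose. Blots were probed with anti-Bcl-2, anti-c-Myc and anti-β-actin and detected by ECL. Densitometry was normalised to β-actin and expressed as % of control; three independent experiments.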

The subject of test [11] is Jurkat. Put plainly: Induction of apoptosis in human Jurkat cells assessed as viable cells at 25 uM measured after 48 hrs by Annexin V-FITC/propidium iodide staining based flow cytometry (reference value: 97%). The format is functional. Particulars: read-out: Activity.
Test [12] relates to Jurkat. The experiment in a line: Induction of apoptosis in human Jurkat cells assessed as late apoptotic cells at 25 uM measured after 48 hrs by Annexin V-FITC/propidium iodide staining based flow cytometry (reference value: 1.4%). The format is functional.
The subject of test [13] is Jurkat. Put plainly: Down regulation of c-MYC expression in human Jurkat cells at 25 uM measured after 24 hrs by Western blot analysis relative to control. The class given is functional. The essentials:
as §4

Test [14] deals with Quadruplex DNA. Put plainly: Binding affinity to human telomeric 23 G4 quadruplex DNA assessed as change in chiral structure at 10 molar equiv to DNA measured after 10 mins by circular dichroism spectroscopic analysis. The class given is nucleic-acid assay. The essentials:
(§5)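 CD spectra of annealed DNA in 20 mM KCl, 5 mM KH2PO4 (pH 7.0). G4 DNAs were at 10 µM and duplex at 15 µM. Ligand (10 mM DMSO stock) was added at 10 molar equivalents. Spectra were recorded 10 min after addition at 20 °C over 230–360 nm, averaged over three scans and baseline corrected.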

Test [15] relates to Quadruplex DNA. The experiment in a line: Binding affinity to synthetic c-KIT1 G4 quadruplex DNA assessed as change in chiral structure at 10 molar equiv to DNA measured after 10 mins by circular dichroism spectroscopic analysis. The class given is nucleic-acid assay. In a few lines: as §5
Test [16] has as its system Quadruplex DNA. Put plainly: Binding affinity to synthetic BCL2 G4 quadruplex DNA assessed as change in chiral structure at 10 molar equiv to DNA measured after 10 mins by circular dichroism spectroscopic analysis. The class given is nucleic-acid assay. In a few lines:
as §5

Test [17] in a line: Binding affinity to synthetic 20-mer hairpin duplex DNA assessed as change in chiral structure at 10 molar equiv to DNA measured after 10 mins by circular dichroism spectroscopic analysis. The essentials:
as §5

In test [18] the test system is Quadruplex DNA. The experiment in a line: Binding affinity to synthetic c-MYC G4 quadruplex DNA assessed as change in chiral structure at 10 molar equiv to DNA measured after 10 mins by circular dichroism spectroscopic analysis. The format is nucleic-acid assay. In a few lines: as §5
In test [19] the test system is Jurkat. Put plainly: Cytotoxicity against human Jurkat cells assessed as reduction in cell viability at 50 uM measured after 48 hrs by combined MTT and trypan blue staining based cell counting assay. The class given is functional. The essentials:
as §2

Turning to `CC(C)(C)Nc1c(-c2ccccc2F)nc2c3ncn(CCN4CCOCC4)c3ncn12`, the ΔTm with Quadruplex DNA [1] amounted to 1.9 °C; in the test on Quadruplex DNA [2], 1 °C; with Quadruplex DNA [3], 0.7 °C; in the test with Quadruplex DNA [4], 2.6 °C; in test [5], 0.5 °C.
The matching figures for `CN(C)c1ccc(-c2nc3c4ncn(CCCNC(=N)N)c4ncn3c2NC(C)(C)C)cc1`: 2.5 °C, 2.1 °C, 0.6 °C, 2.8 °C and 0.2 °C.
The corresponding values for `CC(C)(C)Nc1c(-c2ccccc2OCCN2CCOCC2)nc2c3ncn(CCN4CCOCC4)c3ncn12` are 1.9 °C, 0.8 °C, 0.1 °C, 1.9 °C and 1.2 °C.
The corresponding values for `CC(C)(C)Nc1c(-c2ccc(Cl)cc2)nc2c3ncn(CCN4CCOCC4)c3ncn12` are 1.6 °C, 1.1 °C, 0.3 °C, 2.1 °C and -0.5 °C.
As to `CC(C)(C)Nc1c(-c2ccccc2OCCN2CCCC2)nc2c3ncn(CCN4CCCC4)c3ncn12`, the ΔTm in the test on Quadruplex DNA [1] amounted to 8.4 °C; with Quadruplex DNA [2], 4.5 °C; in the test with Quadruplex DNA [3] it was 4.9 °C; in the test with Quadruplex DNA [4], 7.1 °C; in test [5], 2.2 °C.
As for `CN(C)CCCn1cnc2c1ncn1c(NC(C)(C)C)c(-c3ccccc3F)nc21`, the Activity in the test with Jurkat [6] was found to be 13%; in the test with Jurkat [8], 56%; in the test with Jurkat [9], 43%; with Jurkat [12], 68%. Moreover, the viability at 50 µM in the test on Jurkat [7] was determined as 60%. For the same compound, the ΔTm in the test with Quadruplex DNA [1] turned out to be 11.5 °C; in the test on Quadruplex DNA [2], 2.6 °C; with Quadruplex DNA [3], 1.2 °C; with Quadruplex DNA [4], 8.2 °C; in [5], 0.2 °C. The outcome in the test with Jurkat [10] and in the test with Jurkat [13] was Active. In the test with Jurkat [11], the viability at 25 µM amounted to 16%.
Turning to `CN(C)CCCn1cnc2c1ncn1c(NC(C)(C)C)c(-c3ccc(N(C)C)cc3)nc21`, the ΔTm is over 25 °C with Quadruplex DNA [1], 11.9 °C in the test on Quadruplex DNA [2], 7.2 °C with Quadruplex DNA [3] and 16.9 °C in the test with Quadruplex DNA [4].
As to `CN(C)c1ccc(-c2nc3c4ncn(CCCN)c4ncn3c2NC(C)(C)C)cc1`, the ΔTm in the test on Quadruplex DNA [1] was 1.1 °C; with Quadruplex DNA [2], 1.4 °C; with Quadruplex DNA [3], -0.1 °C; in the test on Quadruplex DNA [4] it was 1.7 °C; in test [5], 0.5 °C.
Take `CN(C)CCCn1cnc2c1ncn1c(NC(C)(C)C)c(-c3ccc(N4CCOCC4)cc3)nc21`: the ΔTm in the test on Quadruplex DNA [1] is 9.5 °C; in the test on Quadruplex DNA [2] it was 5.1 °C; in the test with Quadruplex DNA [3], 3.8 °C; in the test on Quadruplex DNA [4], 10.1 °C; in test [5], 9.7 °C.
The matching figures for `CN(C)c1ccc(-c2nc3c4ncn(CCN5CCCC5)c4ncn3c2NC(C)(C)C)cc1`: 19.5 °C, 7.3 °C, 4.8 °C, 13.4 °C and 7.5 °C.
`CN(C)c1ccc(-c2nc3c4ncn(CCN5CCOCC5)c4ncn3c2NC(C)(C)C)cc1`: the ΔTm in the test with Quadruplex DNA [1] came out at 7.2 °C; in the test with Quadruplex DNA [2] it was 5.2 °C; in the test with Quadruplex DNA [3] it was 2.4 °C; in the test on Quadruplex DNA [4] it was 9.2 °C; in test [5] it was 1.9 °C. Further, the outcome (with Quadruplex DNA [14]; in the test with Quadruplex DNA [15]; in the test with Quadruplex DNA [16]; in [17]; in the test on Quadruplex DNA [18]) was inactive.
As for `CC(C)(C)Nc1c(-c2ccc(N3CCOCC3)cc2)nc2c3ncn(CCN4CCCC4)c3ncn12`, the ΔTm in the test with Quadruplex DNA [1] is 8.7 °C; in the test on Quadruplex DNA [2], 2.9 °C; in the test on Quadruplex DNA [3] it was 2.2 °C; in the test with Quadruplex DNA [4], 9.1 °C; in [5] it was 6 °C.
Turning to `CN(C)c1ccc(-c2nc3ccn(CCN4CCOCC4)c(=O)n3c2NC(C)(C)C)cc1`, the deltaTm entry (in the test with Quadruplex DNA [1]; in the test with Quadruplex DNA [2]; with Quadruplex DNA [3]; with Quadruplex DNA [4]; in test [5]) was “inactive” each time. The outcome (with Quadruplex DNA [14]; in the test with Quadruplex DNA [15]; with Quadruplex DNA [16]; in test [17]; in the test on Quadruplex DNA [18]) was inactive.
Take `CN(C)CCCOc1ccccc1-c1nc2c3ncn(CCCN(C)C)c3ncn2c1NC(C)(C)C`: the ΔTm in the test with Quadruplex DNA [1] is over 25 °C; with Quadruplex DNA [2], 4.5 °C; in the test on Quadruplex DNA [3] it was 5.7 °C; in the test on Quadruplex DNA [4], 7.8 °C; in test [5] it was 3.5 °C.
In the case of `CC(C)(C)Nc1c(-c2ccccc2F)nc2c3ncn(CCN4CCCC4)c3ncn12`, the ΔTm in the test with Quadruplex DNA [1] is 5.8 °C; in the test with Quadruplex DNA [2], 2.1 °C; in the test with Quadruplex DNA [3] it was 1.1 °C; in the test with Quadruplex DNA [4] it was 5 °C; in test [5] it was 0.3 °C.
Consider `CC(C)(C)Nc1c(-c2ccc(N3CCOCC3)cc2)nc2c3ncn(CCN4CCOCC4)c3ncn12`, for which the Activity is 8% in the test on Jurkat [6], 27% in the test on Jurkat [8] and 9% in the test on Jurkat [12]. In addition, the ΔTm came to 2.1 °C in the test with Quadruplex DNA [1]; 1.9 °C in the test on Quadruplex DNA [2]; 1 °C in the test with Quadruplex DNA [3]; 4.9 °C with Quadruplex DNA [4]; 1.5 °C in test [5]. Moreover, the result in the test on Jurkat [19], in the test on Jurkat [10] and with Jurkat [13] was Active. Moreover, the viability at 25 µM with Jurkat [11] is 79%.
Take `CC(C)(C)Nc1c(-c2ccc(Cl)cc2)nc2c3ncn(CCN4CCCC4)c3ncn12`: the ΔTm is 6.4 °C in the test with Quadruplex DNA [1]; 2.3 °C with Quadruplex DNA [2]; 2.3 °C in the test with Quadruplex DNA [3]; 4.5 °C in the test with Quadruplex DNA [4]; 1.9 °C in test [5].
Turning to `CC(C)(C)Nc1c(-c2ccc(Cl)cc2)nc2[nH]c(=O)c3ncn(CCN4CCOCC4)c3n12`, the deltaTm entry (with Quadruplex DNA [1]; in the test with Quadruplex DNA [2]; in the test on Quadruplex DNA [3]; in the test with Quadruplex DNA [4]; in test [5]) was “inactive” in each case. The result (with Quadruplex DNA [14]; in the test on Quadruplex DNA [15]; in the test with Quadruplex DNA [16]; in [17]; in the test with Quadruplex DNA [18]) was inactive.
